# Assay results: ChEMBL document CHEMBL3414433, “Discovery and profiling of a selective and efficacious Syk inhibitor” (J Med Chem, 2015)
# The source made the active and inactive calls. No cut-off for these calls is given here.
# Experiments:
# Rattus norvegicus [1] = assay: Dose normalized AUC in Sprague-Dawley rat at 1 mg/kg, iv administered as cassette dosing; type: ADME, organism-based; parameters: dose 1 mg/kg, route intravenous; settings: in vivo
# Procedure, shortened: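 Rat PK: i.v. 1 mg/kg in NMP/PEG200 (3:7); p.o. 3 mg/kg in CMC/water/Tween (0.5:99:0.5). Exposure values dose normalized.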
# [2] = Drug uptake in Lewis rat blood at 22 mg/kg, po measured after 4 hrs; type: ADME, organism-based; parameters: dose 22 mg/kg, route oral; settings: read-out: Drug uptake
# Procedure, shortened: (§1)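 Single oral dose of 22 mg/kg to Lewis rats; blood sampled at 2, 4 and 24 h after dosing for compound level and ex vivo FcγR-induced phospho-SLP76 in peripheral blood monocytes.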
# [3] = Drug uptake in blood of Lewis rat collagen-induced arthritis model at 3 mg/kg, po qd administered on day 15 post immunization measured at 24 hrs on day 18; type: ADME, organism-based; parameters: dose 3 mg/kg, route oral; settings: read-out: Drug uptake
# Procedure, shortened: (§2)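 Collagen-arthritic Lewis rats given 3, 10 or 30 mg/kg p.o. once daily from day 15; blood levels measured on day 18 (third day of treatment) at 4, 8 and 24 h after dosing.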
# [4] = Drug metabolism in liver microsomes (unknown origin); type: ADME
# [5] = molecular target: T1, Tyrosine-protein kinase ZAP-70 (Homo sapiens, UniProt P43403); assay: Competitive binding affinity to human ZAP70
# T1 sequence (P43403 whole entry): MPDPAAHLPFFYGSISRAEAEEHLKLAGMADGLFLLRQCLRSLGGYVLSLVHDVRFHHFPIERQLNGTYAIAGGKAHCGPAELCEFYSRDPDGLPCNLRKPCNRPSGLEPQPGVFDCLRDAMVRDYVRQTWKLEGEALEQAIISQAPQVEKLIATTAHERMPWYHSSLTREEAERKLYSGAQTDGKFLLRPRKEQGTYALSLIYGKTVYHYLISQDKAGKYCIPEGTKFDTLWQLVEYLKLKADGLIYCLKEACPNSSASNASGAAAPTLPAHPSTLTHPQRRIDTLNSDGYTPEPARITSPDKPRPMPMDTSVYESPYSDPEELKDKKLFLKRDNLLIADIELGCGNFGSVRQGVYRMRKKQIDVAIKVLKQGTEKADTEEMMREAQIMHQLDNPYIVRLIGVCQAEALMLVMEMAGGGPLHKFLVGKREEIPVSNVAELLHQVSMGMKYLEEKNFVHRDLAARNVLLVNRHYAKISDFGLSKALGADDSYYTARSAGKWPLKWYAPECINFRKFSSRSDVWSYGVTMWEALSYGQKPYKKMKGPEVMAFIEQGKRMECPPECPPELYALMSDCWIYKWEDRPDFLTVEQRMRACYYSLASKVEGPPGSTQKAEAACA
# Rattus norvegicus [6] = species: Rattus norvegicus; assay: Hepatotoxicity in rat assessed as bile plugs measured for 4 weeks by GLP study; type: toxicity, organism-based; settings: in vivo, 672 h
# [7] = Volume of distribution at steady state in Beagle dog at 0.1 mg/kg, iv and 0.3 mg/kg, po; type: ADME, organism-based, Canis lupus familiaris; settings: in vivo, read-out: Vdss
# Procedure, shortened: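 Beagle dogs dosed one-in-one. The i.v. dose was 0.1 mg/kg in NMP/PEG200 (3:7), and the p.o. dose was 0.3 mg/kg in MC/water (0.5:99.5). Blood levels were followed after each route.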
# Rattus norvegicus [8] = assay: In vivo inhibition of Syk in Lewis rat assessed as reduction in FcgR-induced SLP76 phosphorylation in peripheral blood monocytes at 3 to 30 mg/kg, po measured after 2 to 24 hrs; type: functional, organism-based; parameters: route oral
# Rattus norvegicus [9] = assay: Antiarthritic activity in Lewis rat collagen-induced arthritis model assessed as reduction of joint damage/erosions in hind paw at 3 to 30 mg/kg, po qd administered on day 15 post immunization measured after day 28 by Giemsa/safranin O staining-based assay; type: functional, organism-based
# Procedure, shortened: (§3)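 Female Lewis rats (140−160 g), arthritis induced by porcine collagen immunization (day 0) and boost (day 7); rats with swollen joints randomized, dosed orally once daily from day 15 to day 28. Hind paws taken on day 28, fixed in 10% buffered formalin for 48 h, decalcified over 16 days, paraffin-embedded; 3 μm sections stained with Giemsa and safranin O and scored.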
# [10] = Drug uptake in blood of Lewis rat collagen-induced arthritis model at 3 mg/kg, po qd administered on day 15 post immunization measured at 4 hrs on day 18; type: ADME, organism-based; parameters: dose 3 mg/kg, route oral; settings: read-out: Drug uptake; procedure, shortened: as §2
# [11] = Drug uptake in blood of Lewis rat collagen-induced arthritis model at 30 mg/kg, po qd administered on day 15 post immunization measured at 8 hrs on day 18; type: ADME, organism-based; parameters: dose 30 mg/kg, route oral; settings: read-out: Drug uptake; procedure, shortened: as §2
# [12] = molecular target: Tyrosine-protein kinase SYK (Homo sapiens, UniProt P43405); assay: Inhibition of Syk in anti-igM stimulated human Ramos B cells assessed as phospho-BLNK level preincubated for 30 mins followed by anti-IgM stimulation measured after 15 mins by flow cytometric analysis; type: cell-based
# [13] = molecular target: Serine/threonine-protein kinase PAK 4 (Homo sapiens, UniProt O96013); assay: Competitive binding affinity to human PAK4
# Chain of Serine/threonine-protein kinase PAK 4 (O96013 whole entry): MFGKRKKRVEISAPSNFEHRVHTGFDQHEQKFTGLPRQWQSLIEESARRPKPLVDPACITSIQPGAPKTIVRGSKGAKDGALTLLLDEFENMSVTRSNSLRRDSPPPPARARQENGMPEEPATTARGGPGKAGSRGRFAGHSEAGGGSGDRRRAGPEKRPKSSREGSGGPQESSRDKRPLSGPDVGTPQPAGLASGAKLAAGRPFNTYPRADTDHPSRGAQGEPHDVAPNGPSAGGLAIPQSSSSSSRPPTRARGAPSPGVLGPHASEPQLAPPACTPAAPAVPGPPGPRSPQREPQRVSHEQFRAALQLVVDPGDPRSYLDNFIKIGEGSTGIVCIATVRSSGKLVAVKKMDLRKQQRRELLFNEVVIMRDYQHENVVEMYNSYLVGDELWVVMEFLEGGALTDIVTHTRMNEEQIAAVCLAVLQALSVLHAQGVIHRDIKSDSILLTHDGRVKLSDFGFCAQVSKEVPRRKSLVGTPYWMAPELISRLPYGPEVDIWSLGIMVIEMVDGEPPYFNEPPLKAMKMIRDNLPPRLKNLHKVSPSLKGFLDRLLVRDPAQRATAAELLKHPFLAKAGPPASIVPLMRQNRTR
# Canis familiaris [14] = assay: Dose normalized AUC in Beagle dog at 0.1 mg/kg, iv; type: ADME, organism-based, Canis lupus familiaris; parameters: dose 0.1 mg/kg, route intravenous; settings: in vivo
# Procedure, shortened: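 One-in-one dosing in Beagle dogs: i.v. 0.1 mg/kg in NMP/PEG200 (3:7); p.o. 0.3 mg/kg in MC/water (0.5:99.5). Exposure values dose normalized.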
# Canis familiaris [15] = species: Canis familiaris; assay: Hepatotoxicity in dog assessed as single necrosis of hepatocytes measured for 4 weeks by GLP study; type: toxicity, organism-based, Canis lupus familiaris, Hepatocyte; settings: 672 h
# [16] = molecular target: Serine/threonine-protein kinase PAK 5 (Homo sapiens, UniProt Q9P286); assay: Competitive binding affinity to human PAK7
# Chain of Serine/threonine-protein kinase PAK 5 (Q9P286 whole entry): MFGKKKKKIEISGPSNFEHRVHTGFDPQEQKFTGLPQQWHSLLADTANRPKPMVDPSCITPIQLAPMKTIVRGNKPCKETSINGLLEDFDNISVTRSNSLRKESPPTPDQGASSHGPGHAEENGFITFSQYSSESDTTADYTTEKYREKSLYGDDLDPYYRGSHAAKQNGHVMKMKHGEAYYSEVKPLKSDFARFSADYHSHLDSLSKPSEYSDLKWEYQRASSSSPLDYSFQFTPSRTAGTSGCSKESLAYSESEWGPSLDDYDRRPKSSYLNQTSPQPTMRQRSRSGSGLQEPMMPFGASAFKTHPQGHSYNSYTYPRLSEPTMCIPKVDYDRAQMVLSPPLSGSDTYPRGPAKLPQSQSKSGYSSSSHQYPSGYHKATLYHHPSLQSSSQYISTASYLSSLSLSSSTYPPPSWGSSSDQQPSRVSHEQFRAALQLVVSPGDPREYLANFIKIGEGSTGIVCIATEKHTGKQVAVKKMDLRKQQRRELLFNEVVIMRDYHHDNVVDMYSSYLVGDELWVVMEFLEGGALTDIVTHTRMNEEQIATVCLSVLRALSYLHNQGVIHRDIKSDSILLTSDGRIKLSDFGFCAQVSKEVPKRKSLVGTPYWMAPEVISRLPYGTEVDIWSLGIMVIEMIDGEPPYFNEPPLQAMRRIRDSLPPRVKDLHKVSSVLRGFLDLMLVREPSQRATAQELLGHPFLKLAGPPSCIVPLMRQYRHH
# Rattus norvegicus [17] = assay: Increase in body weight gain in Lewis rat collagen-induced arthritis model at 3 to 30 mg/kg, po qd administered on day 15 post immunization measured up to day 28; type: functional, organism-based
# Procedure, shortened: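 Lewis rats with collagen-induced arthritis, randomized once joints swelled and given 3, 10 or 30 mg/kg p.o. once daily from day 15 to 28; animals weighed regularly throughout, compared against vehicle-treated rats.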
# [18] = Volume of distribution at steady state in Sprague-Dawley rat at 1 mg/kg, iv and 3 mg/kg, po administered as cassette dosing; type: ADME, organism-based; settings: in vivo, read-out: Vdss
# Procedure, shortened: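 Rats were dosed i.v. at 1 mg/kg in NMP/PEG200 (3:7) and p.o. at 3 mg/kg in CMC/water/Tween (0.5:99:0.5). PK parameters were derived from blood concentration–time curves for both routes.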
# [19] = Drug uptake in blood of Lewis rat collagen-induced arthritis model at 10 mg/kg, po qd administered on day 15 post immunization measured at 8 hrs on day 18; type: ADME, organism-based; parameters: dose 10 mg/kg, route oral; settings: read-out: Drug uptake; procedure, shortened: as §2
# Rattus norvegicus [20] = assay: Antiarthritic activity in Lewis rat collagen-induced arthritis model assessed as reduction of proteoglycan loss in hind paw at 3 to 30 mg/kg, po qd administered on day 15 post immunization measured after day 28 by Giemsa/safranin O staining-based assay; type: functional, organism-based; procedure, shortened: as §3
# [21] = Cytotoxicity against C57BL/6 mouse bone marrow cells assessed as growth inhibition preincubated for 4 days followed by [3H]-thymidine addition measured after 5 hrs by betaplate counting analysis; type: cell-based, Bone marrow cell; settings: Mus musculus, C57BL/6, Bone marrow cell
# Rattus norvegicus [22] = assay: In vivo inhibition of Syk in Lewis rat assessed as reduction in FcgR-induced SLP76 phosphorylation in peripheral blood monocytes at 22 mg/kg, po measured after 4 hrs relative to vehicle-treated control; type: functional; procedure, shortened: as §1
# [23] = molecular target: Voltage-gated inwardly rectifying potassium channel KCNH2 (Homo sapiens, UniProt Q12809); assay: Inhibition of human ERG by GLP study
# Chain of Voltage-gated inwardly rectifying potassium channel KCNH2 (Q12809 whole entry): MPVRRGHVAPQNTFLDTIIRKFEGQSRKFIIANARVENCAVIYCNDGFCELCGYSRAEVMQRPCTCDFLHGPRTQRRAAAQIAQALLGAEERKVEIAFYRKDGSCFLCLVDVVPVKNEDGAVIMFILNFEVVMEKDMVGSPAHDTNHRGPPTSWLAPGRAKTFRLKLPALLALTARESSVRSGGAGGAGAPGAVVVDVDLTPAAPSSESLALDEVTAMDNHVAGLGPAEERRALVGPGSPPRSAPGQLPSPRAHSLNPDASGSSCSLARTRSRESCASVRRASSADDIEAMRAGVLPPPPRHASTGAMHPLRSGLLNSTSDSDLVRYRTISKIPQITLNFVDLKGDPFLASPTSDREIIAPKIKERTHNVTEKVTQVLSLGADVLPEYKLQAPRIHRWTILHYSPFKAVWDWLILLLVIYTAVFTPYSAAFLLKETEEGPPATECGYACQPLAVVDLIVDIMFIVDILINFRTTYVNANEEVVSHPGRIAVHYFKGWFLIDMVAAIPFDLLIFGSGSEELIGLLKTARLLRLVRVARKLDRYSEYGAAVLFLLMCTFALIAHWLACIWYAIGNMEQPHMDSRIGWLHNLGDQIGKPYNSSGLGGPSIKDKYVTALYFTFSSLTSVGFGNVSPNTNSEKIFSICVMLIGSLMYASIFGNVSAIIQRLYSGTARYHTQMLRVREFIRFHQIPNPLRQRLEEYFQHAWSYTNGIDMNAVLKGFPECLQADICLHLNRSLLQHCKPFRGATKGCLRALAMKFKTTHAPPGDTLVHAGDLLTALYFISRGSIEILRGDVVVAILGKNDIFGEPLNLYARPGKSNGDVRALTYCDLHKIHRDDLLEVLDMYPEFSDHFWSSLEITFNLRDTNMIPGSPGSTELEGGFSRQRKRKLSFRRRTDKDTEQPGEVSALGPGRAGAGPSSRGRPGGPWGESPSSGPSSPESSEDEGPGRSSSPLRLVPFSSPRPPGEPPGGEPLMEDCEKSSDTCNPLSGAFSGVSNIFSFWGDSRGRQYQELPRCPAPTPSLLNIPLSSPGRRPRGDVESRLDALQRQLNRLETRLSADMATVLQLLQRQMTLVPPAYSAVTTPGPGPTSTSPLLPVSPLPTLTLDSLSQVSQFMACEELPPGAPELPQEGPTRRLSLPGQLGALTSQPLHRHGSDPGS
smiles,measurement,setting,value
NC(=O)c1nnc(N[C@@H]2CCCC[C@@H]2N)nc1Nc1cccc2cc[nH]c12,AUC/dose,Rattus norvegicus [1],1459 nM·h
same,concentration at 4 h,[2],1100 nM
same,concentration at 24 h,[3],35 nM
same,Drug metabolism,[4],metabolite_notdetected
same,Kd,[5],65 nM
same,Activity,Rattus norvegicus [6],Toxic
same,Vd,[7],6.8 L/kg
same,IC50,Rattus norvegicus [8],189 nM
same,Activity,Rattus norvegicus [9],Active
same,concentration at 4 h,[10],126 nM
same,concentration at 8 h,[11],1720 nM
same,IC50,[12],99 nM
same,Kd,[13],17 nM
same,AUC/dose,Canis familiaris [14],3414 nM·h
same,Activity,Canis familiaris [15],Toxic
same,Kd,[16],12 nM
same,Activity,Rattus norvegicus [17],Active
same,Vd,[18],16.4 L/kg
same,concentration at 8 h,[19],349 nM
same,Activity,Rattus norvegicus [20],Active
same,IC50,[21],9020 nM
same,inhibition in vivo at 22 mg/kg,Rattus norvegicus [22],85%
same,IC50,[23],5000 nM
